Assay results taken from PMC12215967 (Scientific Reports, 2025).
“Also recorded” adds a separate entry of the source. Each block holds one compound with its values, some of them ahead of it.

Key:
[1] = proton relaxivity measurement; type: physicochemical; conditions: 128 MHz, 298 K
[2] = system: HT-29 transplanted tumors (CD13 negative expression); experiment: T1WI MRI of HT-29 tumor-bearing mice, T/NT ratio; type: in vivo, human colorectal adenocarcinoma in BALB/c nude mice
[3] = system: HT-1080 transplanted tumors (CD13 positive expression); experiment: T1WI MRI of HT-1080 tumor-bearing mice, T/NT ratio; type: in vivo, human fibrosarcoma in BALB/c nude mice
CD13 receptor = CD13 receptor (Homo sapiens, UniProt P15144); experiment: competitive cell binding assay; conditions: HT-1080 cells, 0.01 to 60.00 µM
Sequence of CD13 receptor (P15144 whole entry): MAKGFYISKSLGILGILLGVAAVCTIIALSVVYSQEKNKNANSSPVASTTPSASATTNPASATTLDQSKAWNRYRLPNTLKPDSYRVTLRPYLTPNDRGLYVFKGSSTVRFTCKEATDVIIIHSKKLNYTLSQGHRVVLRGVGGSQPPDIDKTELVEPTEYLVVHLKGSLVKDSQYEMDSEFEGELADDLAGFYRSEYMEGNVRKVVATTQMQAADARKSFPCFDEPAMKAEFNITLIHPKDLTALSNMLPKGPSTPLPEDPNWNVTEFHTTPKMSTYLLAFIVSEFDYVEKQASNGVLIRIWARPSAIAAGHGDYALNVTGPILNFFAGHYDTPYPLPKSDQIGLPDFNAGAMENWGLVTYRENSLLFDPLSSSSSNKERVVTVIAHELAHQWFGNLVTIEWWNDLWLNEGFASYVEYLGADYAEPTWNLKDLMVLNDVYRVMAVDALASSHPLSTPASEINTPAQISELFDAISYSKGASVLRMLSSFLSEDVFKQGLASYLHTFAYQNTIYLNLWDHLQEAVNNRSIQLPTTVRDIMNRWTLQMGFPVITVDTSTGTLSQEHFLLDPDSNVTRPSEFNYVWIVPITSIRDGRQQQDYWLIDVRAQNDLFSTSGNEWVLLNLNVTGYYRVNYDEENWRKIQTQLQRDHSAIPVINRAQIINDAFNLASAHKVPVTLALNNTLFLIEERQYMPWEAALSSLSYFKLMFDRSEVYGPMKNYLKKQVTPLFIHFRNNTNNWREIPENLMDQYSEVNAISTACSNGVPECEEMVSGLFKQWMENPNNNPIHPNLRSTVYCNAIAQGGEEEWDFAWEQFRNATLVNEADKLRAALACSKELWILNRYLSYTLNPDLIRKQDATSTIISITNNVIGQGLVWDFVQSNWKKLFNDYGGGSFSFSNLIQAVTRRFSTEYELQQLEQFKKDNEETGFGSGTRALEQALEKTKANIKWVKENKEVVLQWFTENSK

[4] = system: HT-1080 transplanted tumors; experiment: tumor size on transverse MRI, HT-1080; type: in vivo, human fibrosarcoma in BALB/c nude mice
Summary of the method: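 8-week BALB/c nude mice (~25 g, SPF) bore right-axillary HT-1080 xenografts from 5 × 10^6 cells. At ~1 cm, mice got Gd-labeled probe (200 µg i.p.) and 3.0T T1WI MRI with a small-animal coil (TR 200 ms, TE 2.46 ms, 3 mm slices). Test compound was then given at 0.5 mg/kg/day i.p. for 7 days, with repeat MRI on day 8. Groups were compared by one-way ANOVA.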

APN/CD13 = experiment: immunohistochemistry of APN/CD13 expression in HT-1080 transplanted tumors; type: in vivo, human fibrosarcoma in BALB/c nude mice; conditions: ubenimex 0.5 mg/kg/day i.p., one week / 7 days
Summary of the method: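 HT-1080 cells, grown in DMEM with 10% FBS at 37 °C and 5% CO2, were inoculated at 5 × 10^6 cells into the right axilla of 8-week BALB/c nude mice. Tumors reached about 1 cm. Test compound was given at 0.5 mg/kg/day i.p. for 7 days. After the day-8 MRI, tumors were harvested, formaldehyde-fixed for 48 h, paraffin-embedded, cut at 5 μm and immunostained for APN/CD13.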

[5] = system: HT-29 transplanted tumors; experiment: tumor size on transverse MRI, HT-29; type: in vivo, human colorectal adenocarcinoma in BALB/c nude mice

- proton relaxivity R1 [1]: 4.0 mM^− 1S^− 1
- time of peak T/NT value post-injection ([2]; HT-29 xenografts, i.p. injection, T/NT value-time curve): 1 h
- time of peak T/NT value post-injection ([3]; HT-1080 xenografts, i.p. injection, T/NT value-time curve): 1 h
Compound: O=C([O-])CN1CCN(CC(=O)[O-])CCN(CC(=O)O)CCN(CC(=O)[O-])CC1.[Gd+3] [Gd-DOTA]
- tumor signal intensity on T1WI ([2]; HT-29 xenograft, intraperitoneal injection, before treatment): high signal intensity
- T/NT of HT-1080 xenografts (treated or untreated) compared with HT-29 xenografts ([3]; Gd-DOTA, 1 h post-injection): no significant difference in T/NT values
- tumor signal intensity on T1WI ([3]; HT-1080 xenograft, intraperitoneal injection, before treatment): high signal intensity

Compound: DOTA-G3CNGRC
- inhibition of 99mTc-DOTA-G3CNGRC binding to the CD13 receptor (CD13 receptor): inhibited by DOTA-G3CNGRC in a dose-dependent manner

Compound: CC(C)C[C@H](NC(=O)[C@@H](O)[C@H](N)Cc1ccccc1)C(=O)O [ubenimex]
- change of tumor size (sum of long and short diameters) ([4]; 7 days of ubenimex treatment): not changing significantly
- sum of the long and short diameters of the tumor, before treatment ([4]; HT-1080, n = 5, before ubenimex, P = 0.39 before vs after): 3.1 ± 0.1 cm
- expression of APN/CD13 in HT-1080 grafts after treatment (APN/CD13): decreased significantly; also recorded: markedly reduced
- sum of the long and short diameters of the tumor, after one week ([5]; HT-29, after one week, P = 0.001 vs before): 3.5 ± 0.2 cm
- sum of the long and short diameters of the tumor, before ([5]; HT-29, before, P = 0.001 vs after one week): 2.9 ± 0.1 cm
- change in T/NT ratio after treatment ([3]; ubenimex 0.5 mg/kg/day i.p., 7 days, MRI on the 8th day): decreased significantly
